The term GI50 denotes the concentration giving 50% growth inhibition.

This is an account of results in ChEMBL document CHEMBL2062438, “Probing the structural requirements for vitamin D3 inhibition of the hedgehog signaling pathway” (Bioorg Med Chem Lett, 2012).

A short description of data set [1]: Upregulation of CYP24A1 mRNA expression in human U87MG cells at 10 uM after 24 hrs by RT-PCR analysis relative to DMSO-treated control. It counts as functional, cell-based. The following applies: U-87MG ATCC.
Data set [2] addresses T1, Vitamin D3 receptor (Homo sapiens, UniProt P11473).
T1 sequence (P11473 whole entry): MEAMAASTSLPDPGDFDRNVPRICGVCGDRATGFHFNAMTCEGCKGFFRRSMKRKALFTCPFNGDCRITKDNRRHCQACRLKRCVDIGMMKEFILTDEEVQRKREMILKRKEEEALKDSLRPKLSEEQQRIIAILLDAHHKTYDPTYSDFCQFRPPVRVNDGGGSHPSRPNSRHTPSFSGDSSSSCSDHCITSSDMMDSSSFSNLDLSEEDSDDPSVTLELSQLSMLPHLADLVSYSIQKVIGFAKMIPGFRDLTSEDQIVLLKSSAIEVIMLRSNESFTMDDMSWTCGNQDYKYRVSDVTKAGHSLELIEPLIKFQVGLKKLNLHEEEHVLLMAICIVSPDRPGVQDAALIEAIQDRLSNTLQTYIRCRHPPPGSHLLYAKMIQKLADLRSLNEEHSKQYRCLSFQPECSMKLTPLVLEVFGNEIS
Put plainly: Binding affinity to full length human VDR by fluorescence polarization-based competitive assay. It counts as ADME. The method in brief:
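Competitive fluorescence polarization binding using full-length human VDR and a tight-binding fluorescent VDR ligand; analogues tested at 50 and 100 µM.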
Background: Fluorescence polarisation rises when a labelled molecule tumbles more slowly, as on binding a larger partner.

Data set [3] relates to HT-29. Put plainly: Upregulation of CYP24A1 mRNA expression in human HT-29 cells at 10 uM after 24 hrs by RT-PCR analysis relative to DMSO-treated control. It counts as functional.
Data set [4] in a line: Down-regulation of Gli1 mRNA expression in human U87MG cells at 10 uM after 24 hrs by RT-PCR analysis relative to DMSO-treated control. It counts as functional, cell-based. The settings on record: U-87MG ATCC.
In data set [5] the test system is HT-29. Put plainly: Growth inhibition of human HT-29 cells overexpressing VDR gene after 72 hrs by MTS assay. The data set is classed as functional. The settings on record: HT-29, 72 h. In short, it runs like this:
(§1)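 Cells seeded at 3000/well, incubated overnight at 37 °C in 5% CO2, then treated in triplicate at varying concentrations in 1% DMSO final for 72 h. Viable cells read by MTS. GI50 given as mean ± SEM of at least two separate experiments.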
(In general: Tetrazolium assays rely on reduction of a dye to a coloured formazan, in cell work by metabolically active cells.)

In data set [6] the target is Protein smoothened (Homo sapiens) (UniProt Q99835). Put plainly: Inhibition of SMO expressed in mouse C3H10T1/2 cells assessed as down-regulation of Gli1 mRNA expression at 5 uM after 24 hrs by RT-PCR analysis relative to oxysterol. The data set is classed as cell-based. Set-up: scale not given: the % may be the effect or the level left. The following applies: C3H 10T1/2. The method in brief: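 Hh-dependent C3H10T1/2 cells, with the pathway activated by oxysterol, co-treated with analogue at 5 µM for 24 h. Endogenous Gli1 mRNA is reported as % of the oxysterol control, set at 100%.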

For data set [7], the system named is HT-29. Put plainly: Down-regulation of Gli1 mRNA expression in human HT-29 cells at 10 uM after 24 hrs by RT-PCR analysis relative to DMSO-treated control. It counts as functional.
The nature of data set [8]: Growth inhibition of human U87MG cells after 72 hrs by MTS assay. It counts as functional, U-87MG ATCC. The settings on record: U-87 MG. In short, it runs like this: as §1
The target in data set [9] is T1, Vitamin D3 receptor. Put plainly: Binding affinity to full length human VDR expressed in mouse C3H10T1/2 cells assessed as upregulation of CYP24A1 mRNA expression at 5 uM after 24 hrs by RT-PCR analysis relative to control. It counts as ADME, cell-based. The settings on record: c3h 10t1/2, 24 h. The method in brief:
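Mouse C3H10T1/2 cells treated with analogue at 5 µM for 24 h. Cyp24A1 mRNA was measured and expressed relative to DMSO control, which was set to 1.0.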

For the next data set, the system named is U-87 MG. Put plainly: Ratio of CYP24A1 mRNA upregulation in human […] cells to upregulation of CYP24A1 mRNA in human U87MG cells. It counts as functional, U-87MG ATCC.

Sequence of Protein smoothened (Homo sapiens) (Q99835 whole entry): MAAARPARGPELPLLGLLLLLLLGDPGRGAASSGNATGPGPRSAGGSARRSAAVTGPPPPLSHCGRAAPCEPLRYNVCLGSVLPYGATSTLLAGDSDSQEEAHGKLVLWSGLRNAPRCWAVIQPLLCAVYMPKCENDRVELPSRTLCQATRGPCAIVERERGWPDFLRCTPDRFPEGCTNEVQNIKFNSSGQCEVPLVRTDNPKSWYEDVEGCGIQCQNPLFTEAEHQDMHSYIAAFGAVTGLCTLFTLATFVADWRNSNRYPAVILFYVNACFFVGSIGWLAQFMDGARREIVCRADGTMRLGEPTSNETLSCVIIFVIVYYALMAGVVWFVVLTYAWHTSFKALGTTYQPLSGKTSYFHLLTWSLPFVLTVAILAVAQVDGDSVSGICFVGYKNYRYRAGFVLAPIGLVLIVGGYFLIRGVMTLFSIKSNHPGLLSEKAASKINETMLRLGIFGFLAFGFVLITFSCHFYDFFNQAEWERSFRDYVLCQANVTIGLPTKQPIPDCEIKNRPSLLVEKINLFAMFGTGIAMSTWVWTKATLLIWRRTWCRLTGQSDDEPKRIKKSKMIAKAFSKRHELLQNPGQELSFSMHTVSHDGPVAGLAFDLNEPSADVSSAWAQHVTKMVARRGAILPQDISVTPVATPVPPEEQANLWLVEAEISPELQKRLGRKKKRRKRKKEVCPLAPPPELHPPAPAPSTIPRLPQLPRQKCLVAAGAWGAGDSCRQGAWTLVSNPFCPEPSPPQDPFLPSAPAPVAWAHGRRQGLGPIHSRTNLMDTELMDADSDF

With `C=C1CC[C@H](O)C/C1=C/C=C1\CCC[C@]2(C)[C@@H]([C@H](C)CO)CC[C@@H]12`, the fold change (FC) turned out to be 4.8 in data set [1], 69.1 in the data set with HT-29 [3], 1 in [4] and 2.7 in the data set on HT-29 [7]. The Activity on Vitamin D3 receptor [2] was greater than 100 µM; in [6], 80%; on Vitamin D3 receptor [9] it was 1350. For the same compound, the concentration for 50% growth inhibition (GI50) (with HT-29 [5]; in [8]) was greater than 100 µM in each case.
Turning to `C=C1CC[C@H](O)C/C1=C/C=C1\CCC[C@]2(C)[C@@H]([C@H](C)/C=C/[C@H](C)C(C)C)CC[C@@H]12` [ERGOCALCIFEROL], the fold change (FC) was 49.6 in [1], 10902 with HT-29 [3], 0.9 in data set [4] and 1.1 in the data set on HT-29 [7]. Further, the Activity on Vitamin D3 receptor [2] was greater than 100 µM; in [6], 28.1%; on Vitamin D3 receptor [9], 2410. Also, the GI50 in the data set with HT-29 [5] was greater than 100 µM; in data set [8], 33.7 µM. The Ratio in the data set with U-87 MG worked out at 25.
Regarding `C=C1CC[C@H](O)C/C1=C/C(O)C1(O)CCC[C@]2(C)[C@@H]([C@H](C)CCCC(C)C)CC[C@@H]12` (some centres not stated), the fold change (FC) in data set [1] is 0.5; in the data set on HT-29 [3] it was 1.2; in [4], 1.1; with HT-29 [7], 0.9. For the same compound, the Activity on Vitamin D3 receptor [2] was greater than 100 µM; in data set [6], 144%; at Vitamin D3 receptor [9] it was 6.7. The GI50 in the data set with HT-29 [5] is greater than 100 µM; in [8] it was 25.9 µM.
As to `C[C@H](CO)[C@H]1CC[C@H]2[C@@H](O)CCC[C@]12C`, the fold change (FC) was found to be 0.7 in data set [1], 1 in the data set on HT-29 [3], 1 in data set [4] and 1.2 in the data set with HT-29 [7]. The Activity on Vitamin D3 receptor [2] was greater than 100 µM; in data set [6], 87.6%; on Vitamin D3 receptor [9], 4.1. Moreover, the 50% growth inhibitory concentration (GI50) (in the data set on HT-29 [5]; in [8]) was greater than 100 µM throughout.
As to `C=C1CC[C@H](O)C/C1=C\C=C1/CCC[C@]2(C)[C@@H]([C@H](C)CO)CC[C@@H]12`, the fold change (FC) is 0.8 in [1], 3.3 in the data set with HT-29 [3], 0.8 in data set [4] and 1.3 in the data set with HT-29 [7]. In addition, the Activity on Vitamin D3 receptor [2] is greater than 100 µM; in data set [6] it was 66.7%; on Vitamin D3 receptor [9] it was 12.5. The concentration for 50% growth inhibition (GI50) was greater than 100 µM in the data set on HT-29 [5] and 88.8 µM in data set [8].
For `CC(C)CCC[C@@H](C)[C@H]1CC[C@H]2C(CCC3C[C@@H](O)CCC3C)CCC[C@]12C` (some centres not stated), the fold change (FC) in data set [1] turned out to be 0.8; in the data set on HT-29 [3], 1.4; in data set [4], 0.8; in the data set with HT-29 [7], 1.4. The Activity at Vitamin D3 receptor [2] is greater than 100 µM; in [6], 82.1%; on Vitamin D3 receptor [9], 1.5. Besides, the GI50 (in the data set on HT-29 [5]; in [8]) was greater than 100 µM each time.
For `CC(C)[C@@H](C)/C=C/[C@@H](C)[C@H]1CC[C@H]2[C@@H](O)CCC[C@]12C`, the fold change (FC) was 0.3 in data set [1], 0.7 in the data set with HT-29 [3], 0.8 in data set [4] and 0.9 in the data set with HT-29 [7]. Also, the values for the Activity (on Vitamin D3 receptor [2]; in data set [6]; on Vitamin D3 receptor [9]) were greater than 100 µM, 32.1% and 2.3, respectively. Also, the GI50 in the data set on HT-29 [5] came to 49.7 µM; in [8] it was 19 µM.
For `C=C1CCC=C/C1=C/C=C1\CCC[C@]2(C)[C@@H]([C@H](C)CCCC(C)C)CC[C@@H]12`, the fold change (FC) turned out to be 0.9 in data set [1], 1.9 in the data set on HT-29 [3], 1 in data set [4] and 1.8 in the data set on HT-29 [7]. The Activity on Vitamin D3 receptor [2] is greater than 100 µM; in data set [6], 79.4%; on Vitamin D3 receptor [9], 3. Also, the GI50 in the data set on HT-29 [5] is greater than 100 µM; in data set [8], 48.5 µM.
Turning to `C=C1CC[C@H](O)C/C1=C\C=C1/CCC[C@]2(C)[C@@H]([C@H](C)CCCC(C)C)CC[C@@H]12`, the fold change (FC) in [1] is 33.8; in the data set with HT-29 [3], 27.5; in data set [4] it was 1.1; in the data set on HT-29 [7], 1.2. Also, the Activity at Vitamin D3 receptor [2] was greater than 100 µM; in data set [6] it was 69.7%; on Vitamin D3 receptor [9] it was 43.5. Moreover, the concentration for 50% growth inhibition (GI50) is greater than 100 µM in the data set on HT-29 [5] and 46 µM in [8].
Take `CC(C)CCC[C@@H](C)[C@H]1CCC2=CCCC[C@@]21C`: the fold change (FC) is 0.5 in data set [1], 1.1 with HT-29 [3], 1 in data set [4] and 1.1 in the data set on HT-29 [7]. Also, the Activity on Vitamin D3 receptor [2] was greater than 100 µM; in [6], 111%; at Vitamin D3 receptor [9], 2.3. Besides, the 50% growth inhibitory concentration (GI50) (in the data set on HT-29 [5]; in data set [8]) was greater than 100 µM in each case.
For the compound `C=C1CC[C@H](O)C/C1=C/C=C1\CCC[C@]2(C)[C@@H]([C@H](C)CCCC(C)C)CC[C@@H]12` [CHOLECALCIFEROL], the fold change (FC) in [1] is 12.2; in the data set with HT-29 [3] it was 14697; in data set [4], 0.7; with HT-29 [7] it was 1.3. In addition, the results for the Activity at Vitamin D3 receptor [2] and at Vitamin D3 receptor [9] were greater than 100 µM and 8340, respectively. Further, the GI50 worked out at 68.5 µM in the data set on HT-29 [5] and 23.2 µM in data set [8]. The Ratio in the data set on U-87 MG amounted to 10000.
Regarding `CC(C)CCC[C@@H](C)[C@H]1CC[C@H]2[C@@H](O)CCC[C@]12C`, the fold change (FC) in data set [1] came to 0.4; with HT-29 [3], 1.1; in data set [4] it was 0.7; with HT-29 [7] it was 1.1. Further, the Activity is greater than 100 µM on Vitamin D3 receptor [2], 46.4% in data set [6] and 3.6 at Vitamin D3 receptor [9]. Besides, the 50% growth inhibitory concentration (GI50) was determined as 66.5 µM in the data set on HT-29 [5] and 5.7 µM in [8].
Turning to `CC(C)CCC[C@@H](C)[C@H]1CC[C@H]2C(=O)CCC[C@]12C`, the fold change (FC) is 0.5 in data set [1], 1 in the data set with HT-29 [3], 0.9 in data set [4] and 1.1 in the data set on HT-29 [7]. For the same compound, the Activity at Vitamin D3 receptor [2] was greater than 100 µM; in data set [6] it was 66.1%; at Vitamin D3 receptor [9], 3. Moreover, the figures for the GI50 (with HT-29 [5]; in data set [8]) were greater than 100 µM and 12.1 µM, respectively.
In the case of `C=C1CC[C@H](O)C/C1=C/CO`, the fold change (FC) in data set [1] is 0.6; with HT-29 [3], 0.7; in data set [4], 0.9; with HT-29 [7], 0.9. For the same compound, the Activity is greater than 100 µM at Vitamin D3 receptor [2], 80.9% in data set [6] and 2 at Vitamin D3 receptor [9]. In addition, the GI50 (in the data set with HT-29 [5]; in [8]) was greater than 100 µM throughout.
